The nature of data set [1]: Biodistribution in athymic nude mice bearing MDA-MB-435 breast cancer xenografts. In kind it is in vivo. Particulars: mouse; for tissue to tissue ratio at 2 h: female, athymic nu/nu, tumor and muscle, iv, total radioactivity; for tissue uptake at 0.5 h / tissue uptake at 2 h: in vivo; for tissue uptake at 0.5 h: 30 min p.i.; for tissue uptake at 2 h: 120 min p.i. An outline of the steps:
(§1)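 Female athymic nu/nu mice (4–5 weeks old) received 5 × 10⁶ cells s.c. into both mammary fat pads (MDA-MB-435) or both upper flanks (U87MG) and were used 2–4 weeks later with 0.05–0.4 g tumors. Each got ~2 μCi of HPLC-purified tracer in 0.1 mL saline i.v. via the tail vein. Four mice per time point were killed at 30, 60 and 120 min by pentobarbital overdose. Organs were weighed and γ-counted as %ID/g; T/B values are means ± SD.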

Data set [2] can be described thus: Biodistribution in athymic nude mice bearing U87MG glioma xenografts. In kind it is in vivo. Particulars: mouse; for tissue to tissue ratio at 0.5 h / tissue to tissue ratio at 2 h: female, athymic nu/nu, iv, total radioactivity; for tissue uptake at 0.5 h / tissue uptake at 2 h: in vivo; for tissue uptake at 0.5 h: 30 min p.i.; for tissue uptake at 2 h: 120 min p.i. In outline:
as §1

Another data set has as its system tumor-bearing mouse. Put plainly: Blocking experiment. In kind it is in vivo, mice. In outline:
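Tumour-bearing nude mice were given ~2 μCi of the 99mTc-labelled tracer i.v. together with ~350 μg (~14 mg/kg) excess unlabelled cyclic RGD dimer. The blocker was dissolved in the dose solution at 1.75 mg/mL and filtered. Four animals were killed at 1 h p.i. by pentobarbital overdose, and organ %ID/g was compared with unblocked animals at the same time point.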

The next data set relates to normal athymic nude mice. The data set is described as follows: Metabolism study. Format: in vivo. An outline of the steps: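 Two normal athymic nude mice per tracer each received 100–120 μCi i.v. via the tail vein. Urine was collected by manual void at 30 and 120 min, mixed with an equal volume of 20% aqueous acetonitrile, centrifuged at 8,000 rpm and filtered (0.20 μ). Feces collected at 2 h were suspended in 2 mL 20% acetonitrile, vortexed and centrifuged.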

Data set [3] has as its system athymic nude mice bearing U87MG glioma xenografts. The data set is described as follows: Biodistribution in athymic nude mice bearing U87MG glioma xenografts. Particulars: over the 2 h study period. Format: in vivo. An outline of the steps:
as §1

The mark [4] stands for this setting: tumor uptake, MDA-MB-435 breast tumor.
Setting [5] is: kidney uptake, MDA-MB-435 model.
Where [6] appears, read: muscle uptake, MDA-MB-435 model.
[7] abbreviates: blood uptake (blood clearance), U87MG model.

Entries after “also recorded” stand apart in the source; their conditions may differ.

For `N=C(N)NCCC[C@@H]1NC(=O)[C@H](CCCCNC(=O)CC[C@H](NC(=O)CCOCCOCCOCCOCCNC(=O)c2ccc(NN)nc2)C(=O)NCCCC[C@@H]2NC(=O)[C@@H](Cc3ccccc3)NC(=O)[C@H](CC(=O)O)NC(=O)CNC(=O)[C@H](CCCNC(=N)N)NC2=O)NC(=O)[C@@H](Cc2ccccc2)NC(=O)[C@H](CC(=O)O)NC(=O)CNC1=O` [^99mTc-PEG4-dimer, [^99mTc(HYNIC-PEG4-dimer)(tricine)(TPPTS)], metal not drawn, reference compound], the tissue to tissue ratio at 2 h in data set [1] is 2.91 ± 0.6. For the same molecule, in data set [1] (setting [4]), the tissue uptake at 0.5 h came to 3.49 ± 0.62 %ID/g and the tissue uptake at 2 h was 3.82 ± 0.54 %ID/g.
As to `N=C(N)NCCC[C@@H]1NC(=O)[C@H](CCCCNC(=O)CCOCCOCCOCCOCCNC(=O)CC[C@H](NC(=O)c2ccc(NN)nc2)C(=O)NCCOCCOCCOCCOCCC(=O)NCCCC[C@@H]2NC(=O)[C@@H](Cc3ccccc3)NC(=O)[C@H](CC(=O)O)NC(=O)CNC(=O)[C@H](CCCNC(=N)N)NC2=O)NC(=O)[C@@H](Cc2ccccc2)NC(=O)[C@H](CC(=O)O)NC(=O)CNC1=O` [^99mTc-2PEG4-dimer, [^99mTc(HYNIC-2PEG4-dimer)(tricine)(TPPTS)], metal not drawn], the tissue to tissue ratio at 2 h worked out at 6.52 ± 1.72 in data set [1]; 3.33 ± 0.64 in data set [2] (tumor and liver); 29.1 ± 8.54 in data set [2] (tumor and whole blood). Besides, the tissue uptake at 0.5 h in data set [1] (setting [5]) turned out to be 14.4 ± 4.09 %ID/g; in data set [1] (liver uptake, MDA-MB-435 model), 2.97 ± 0.63 %ID/g; in data set [1] (setting [6]), 1.76 ± 0.56 %ID/g; in data set [1] (setting [4]), 5.2 ± 1.74 %ID/g; in data set [2] (kidney uptake, U87MG model) it was 20.8 ± 2.32 %ID/g; in data set [2] (muscle uptake, U87MG model), 2.18 ± 0.37 %ID/g. The molecule also registered a tissue uptake at 0.5 h in data set [2] (tumor uptake, U87MG glioma) of 11.2 ± 1.96 %ID/g. Moreover, the tissue uptake at 2 h in data set [1] (setting [5]) is 13.8 ± 5.36 %ID/g; in data set [1] (liver uptake, MDA-MB-435 model) it was 3.27 ± 1.09 %ID/g; in data set [1] (setting [6]), 1.51 ± 0.35 %ID/g; in data set [1] (setting [4]), 9.77 ± 2.66 %ID/g; in data set [2] (kidney uptake, U87MG model), 10.2 ± 1.37 %ID/g; in data set [2] (muscle uptake, U87MG model), 1.27 ± 0.2 %ID/g. The molecule also gave a tissue uptake at 2 h in data set [2] (tumor uptake, U87MG glioma) of 8.31 ± 2.31 %ID/g. Besides, the tissue to tissue ratio at 0.5 h in data set [2] (tumor and liver) stood at 2.59 ± 0.45; in data set [2] (tumor and whole blood), 9.63 ± 1.32. Besides, in the data set on tumor-bearing mouse (60 min p.i., versus without blocking agent), the “uptake in the blood and kidneys in the presence of E[c(RGDfK)]2” value was “comparable”. Further, the “tumor uptake on co-injection of excess E[c(RGDfK)]2” value in the data set with tumor-bearing mouse (result in words) is listed as “partially blocked”. The “metabolic stability during excretion from renal and hepatobiliary routes” value in the data set on normal athymic nude mice (urine and feces over 2 h) is listed as “high metabolic stability; also recorded: remained intact; also recorded: very high metabolic stability”.
Regarding `N=C(N)NCCC[C@@H]1NC(=O)[C@H](CCCCNC(=O)CCOCCOCCOCCOCCNC(=O)CC[C@H](NC(=O)CCOCCOCCOCCOCCNC(=O)c2ccc(NN)nc2)C(=O)NCCOCCOCCOCCOCCC(=O)NCCCC[C@@H]2NC(=O)[C@@H](Cc3ccccc3)NC(=O)[C@H](CC(=O)O)NC(=O)CNC(=O)[C@H](CCCNC(=N)N)NC2=O)NC(=O)[C@@H](Cc2ccccc2)NC(=O)[C@H](CC(=O)O)NC(=O)CNC1=O` [^99mTc-3PEG4-dimer, [^99mTc(HYNIC-3PEG4-dimer)(tricine)(TPPTS)], metal not drawn], the tissue to tissue ratio at 0.5 h in data set [2] (tumor and liver) is 2.13 ± 0.87; in data set [2] (tumor and whole blood) it was 6.72 ± 2.88. The tissue to tissue ratio at 2 h in data set [2] (tumor and liver) amounted to 3.49 ± 1.64; in data set [2] (tumor and whole blood), 48.8 ± 18.7. The tissue uptake at 0.5 h in data set [2] (setting [7]) is 1.02 ± 0.22 %ID/g; in data set [2] (kidney uptake, U87MG model), 17.6 ± 0.73 %ID/g; in data set [2] (liver uptake, U87MG model), 3.14 ± 0.18 %ID/g; in data set [2] (muscle uptake, U87MG model), 1.45 ± 0.2 %ID/g; in data set [2] (tumor uptake, U87MG glioma), 8.17 ± 0.68 %ID/g. In addition, the tissue uptake at 2 h was 0.17 ± 0.02 %ID/g in data set [2] (setting [7]); 9.89 ± 1.2 %ID/g in data set [2] (kidney uptake, U87MG model); 2.92 ± 0.77 %ID/g in data set [2] (liver uptake, U87MG model); 1 ± 0.22 %ID/g in data set [2] (muscle uptake, U87MG model); 9.74 ± 3.22 %ID/g in data set [2] (tumor uptake, U87MG glioma); 4 to 6 %ID/g in data set [2] (tumor uptake, U87MG glioma, tumor size 0.5 g – 1.6 g or 500 – 1700 mm^3). This molecule returned a tissue uptake at 2 h in data set [2] (tumor uptake, U87MG glioma, tumor size <0.05 g or <50 mm^3) of 2 to 4 %ID/g. Besides, the “glioma uptake relative to ^99mTc-PEG4-monomer” value in data set [3] was about 3 ×. Further, the “metabolism during excretion from the hepatobiliary route” value with normal athymic nude mice (feces at 120 min p.i.) is listed as ~ 30%. Further, the “metabolic stability during excretion from the renal route” value with normal athymic nude mice (urine at 30 and 120 min p.i.) is “remained intact”.

(Values after publication PMC2634825 (Molecular pharmaceutics, 2009).)
